According to ChEMBL document CHEMBL4152356, “Amphipathic sulfonamidobenzamides mimicking small antimicrobial marine natural products; investigation of antibacterial and anti-biofilm activity against antibiotic resistant clinical isolates” (Bioorg Med Chem, 2018):

Legend:
[1] = tested on: Pseudomonas aeruginosa; assay: Antibacterial activity against Pseudomonas aeruginosa clinical isolates after 24 hrs by microdilution method; assay type: functional
Procedure, shortened: (§1)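 Clinical isolate screen by broth microdilution with about 1-1.2 × 10^6 cells/ml and 24 h incubation. MIC is the lowest concentration with no growth. For isolate collections, MIC90 is the MIC inhibiting ≥90% of isolates. Multidrug resistance was defined as resistance to at least […] antimicrobial class.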

[2] = tested on: Staphylococcus aureus; assay: Antibacterial activity against methicillin resistant Staphylococcus aureus 85/2082 clinical isolate after 24 hrs by microdilution method; assay type: functional; details: 85/2082, 24 h
Procedure, shortened: (§2)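 Broth microdilution in Mueller-Hinton broth (modified CLSI M07-A9), clinical isolates at about 1-1.2 × 10^6 cells/ml. Inoculum mixed 1:1 with serial compound dilutions; stocks made in up to 100% DMSO, final DMSO ≤1%. Incubated 24 h.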

[3] = tested on: Escherichia coli; assay: Antibacterial activity against New Delhi metallo-beta-lactamase 1-producing Escherichia coli 50,739,822 clinical isolate after 24 hrs by microdilution method; assay type: functional; details: Escherichia coli, 50,739,822, 24 h; procedure, shortened: as §1
[4] = tested on: Erythrocyte; assay: Hemolytic activity against human RBC measured after 1 hr; assay type: cell-based
Procedure, shortened: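 Washed human RBCs from a healthy donor (heparinized) at 10% in PBS pH 7.4, mixed 9:1 with serial compound dilutions, 37 °C for 1 h. Baseline set by 0.5% DMSO in 50% PBS, 100% lysis by 0.05% Triton X-100. EC50 is the concentration giving 50% lysis.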

[5] = tested on: Acinetobacter baumannii; assay: Antibacterial activity against oxacillinase 58-producing Acinetobacter baumannii K12-21 clinical isolate after 24 hrs by microdilution method; assay type: functional; details: K12-21, 24 h; procedure, shortened: as §2
[6] = tested on: Enterococcus sp.; assay: Antibacterial activity against Enterococcus sp. clinical isolates after 24 hrs by microdilution method; assay type: functional; procedure, shortened: as §1
[7] = tested on: Pseudomonas aeruginosa; assay: Antibacterial activity against Verona integron-encoded metallo-beta-lactamase 4-producing Pseudomonas aeruginosa K3473 clinical isolate after 24 hrs by microdilution method; assay type: functional; details: K3473, 24 h; procedure, shortened: as §1
[8] = tested on: Klebsiella pneumoniae; assay: Antibacterial activity against Verona integron-encoded metallo-beta-lactamase 1-producing Klebsiella pneumoniae 50,667,959 clinical isolate after 24 hrs by microdilution method; assay type: functional; details: Klebsiella pneumoniae, 50,667,959, 24 h; procedure, shortened: as §1
[9] = tested on: Escherichia coli; assay: Antibacterial activity against oxacillinase 48-producing Escherichia coli 50,579,417 clinical isolate after 24 hrs by microdilution method; assay type: functional; details: Escherichia coli, 50,579,417, 24 h; procedure, shortened: as §1
[10] = tested on: Enterococcus faecium; assay: Antibacterial activity against vancomycin resistant Enterococcus faecium 50,673,722 clinical isolate after 24 hrs by microdilution method; assay type: functional; details: Enterococcus faecium, 50,673,722, 24 h; procedure, shortened: as §2
[11] = tested on: Klebsiella pneumoniae; assay: Antibacterial activity against New Delhi metallo-beta-lactamase 1-producing Klebsiella pneumoniae K6645 clinical isolate after 24 hrs by microdilution method; assay type: functional; details: K6645, 24 h; procedure, shortened: as §1
[12] = tested on: Escherichia coli; assay: Antibacterial activity against New Delhi metallo-beta-lactamase 1-producing Escherichia coli 50,676,002 clinical isolate after 24 hrs by microdilution method; assay type: functional; details: Escherichia coli, 50,676,002, 24 h; procedure, shortened: as §1
[13] = tested on: Pseudomonas aeruginosa; assay: Antibacterial activity against Verona integron-encoded metallo-beta-lactamase 2-producing Pseudomonas aeruginosa K347 clinical isolate after 24 hrs by microdilution method; assay type: functional; details: K347, 24 h; procedure, shortened: as §1
[14] = tested on: Pseudomonas aeruginosa; assay: Antibacterial activity against Pseudomonas aeruginosa PAO1 DSM 19880 ATCC 15692 after 48 hrs by microdilution method; assay type: functional; details: PAO1 DSM 19880 ATCC 15692, 48 h
Procedure, shortened: (§3)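 Broth microdilution (CLSI M07-A9, modified) in Mueller-Hinton broth; inoculum about 2.5-3 × 10^4 cells/ml mixed 1:1 with serial compound dilutions. Stock solutions in up to 100% DMSO, final DMSO ≤1%. Incubated 35 °C for 48 h.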

[15] = tested on: Acinetobacter baumannii; assay: Antibacterial activity against oxacillinase 23-producing Acinetobacter baumannii K47-42 clinical isolate after 24 hrs by microdilution method; assay type: functional; details: K47-42, 24 h; procedure, shortened: as §2
[16] = tested on: Staphylococcus aureus; assay: Antibacterial activity against methicillin resistant Staphylococcus aureus NCTC 10442 clinical isolate after 24 hrs by microdilution method; assay type: functional; details: NCTC 10442, 24 h; procedure, shortened: as §2
[17] = tested on: Klebsiella pneumoniae; assay: Antibacterial activity against Klebsiella pneumoniae clinical isolates after 24 hrs by microdilution method; assay type: functional; procedure, shortened: as §1
[18] = tested on: Acinetobacter baumannii; assay: Antibacterial activity against oxacillinase 23-producing Acinetobacter baumannii K44-35 clinical isolate after 24 hrs by microdilution method; assay type: functional; details: K44-35, 24 h; procedure, shortened: as §2
[19] = tested on: Staphylococcus aureus; assay: Antibacterial activity against methicillin resistant Staphylococcus aureus IHT 99040 clinical isolate after 24 hrs by microdilution method; assay type: functional; details: IHT 99040, 24 h; procedure, shortened: as §2
[20] = tested on: Escherichia coli; assay: Antibacterial activity against Escherichia coli ATCC 25922 after 48 hrs by microdilution method; assay type: functional; details: ATCC 25922, 48 h; procedure, shortened: as §3
[21] = tested on: MRC5; assay: Cytotoxicity against human MRC5 cells after 72 hrs by MTS assay; assay type: cell-based; details: MRC5, 72 h
Procedure, shortened: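 MRC-5 lung fibroblasts in DMEM with 10% FBS, 37 °C, 5% CO2; seeded at 4000 cells/well, adhered 24 h, medium replaced. Two-fold dilutions up to 100 µg/ml for 72 h, then MTS for 1 h and absorbance at 485 nm. Controls were 1% DMSO (negative) and 0.5% Triton X-100 (positive). EC50 is the concentration giving 50% inhibition of survival.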

[22] = tested on: Klebsiella pneumoniae; assay: Antibacterial activity against KPC2-producing Klebsiella pneumoniae K4725 clinical isolate after 24 hrs by microdilution method; assay type: functional; details: K4725, 24 h; procedure, shortened: as §1
[23] = tested on: Escherichia coli; assay: Antibacterial activity against imipenem 26-type carbapenemase-producing Escherichia coli 50,857,972 clinical isolate after 24 hrs by microdilution method; assay type: functional; details: Escherichia coli, 50,857,972, 24 h; procedure, shortened: as §1
[24] = tested on: Enterococcus faecium; assay: Antibacterial activity against vancomycin resistant Enterococcus faecium 50,758,899 clinical isolate after 24 hrs by microdilution method; assay type: functional; details: Enterococcus faecium, 50,758,899, 24 h; procedure, shortened: as §2
[25] = tested on: Enterococcus faecium; assay: Antibacterial activity against vancomycin resistant Enterococcus faecium TUH50-22 clinical isolate after 24 hrs by microdilution method; assay type: functional; details: TUH50-22, 24 h; procedure, shortened: as §2
[26] = tested on: Enterococcus faecium; assay: Antibacterial activity against vancomycin resistant Enterococcus faecium K36-18 clinical isolate after 24 hrs by microdilution method; assay type: functional; details: K36-18, 24 h; procedure, shortened: as §2
[27] = tested on: Staphylococcus aureus; assay: Antibacterial activity against methicillin resistant Staphylococcus aureus N315 clinical isolate after 24 hrs by microdilution method; assay type: functional; details: N315, 24 h; procedure, shortened: as §2
[28] = tested on: Acinetobacter baumannii; assay: Antibacterial activity against colistin-resistant oxacillinase 23-producing Acinetobacter baumannii K63-58 clinical isolate after 24 hrs by microdilution method; assay type: functional; details: K63-58, 24 h; procedure, shortened: as §2
[29] = tested on: Acinetobacter baumannii; assay: Antibacterial activity against oxacillinase 24-producing Acinetobacter baumannii K55-13 clinical isolate after 24 hrs by microdilution method; assay type: functional; details: K55-13, 24 h; procedure, shortened: as §2
[30] = tested on: Klebsiella pneumoniae; assay: Antibacterial activity against New Delhi metallo-beta-lactamase 1/oxacillinase 181-producing Klebsiella pneumoniae 50531633 clinical isolate after 24 hrs by microdilution method; assay type: functional; details: Klebsiella pneumoniae, 50531633, 24 h; procedure, shortened: as §1
[31] = tested on: Staphylococcus aureus; assay: Antibacterial activity against methicillin resistant Staphylococcus aureus WIS clinical isolate after 24 hrs by microdilution method; assay type: functional; procedure, shortened: as §2
[32] = tested on: Staphylococcus aureus; assay: Antibacterial activity against Staphylococcus aureus ATCC 9144 after 48 hrs by microdilution method; assay type: functional; details: ATCC 9144, 48 h; procedure, shortened: as §3
[33] = tested on: Pseudomonas aeruginosa; assay: Antibacterial activity against New Delhi metallo-beta-lactamase 1-producing Pseudomonas aeruginosa 50,692,172 clinical isolate after 24 hrs by microdilution method; assay type: functional; details: Pseudomonas aeruginosa, 50,692,172, 24 h; procedure, shortened: as §1

CC(C)(C)c1cc(C(C)(C)C)cc(S(=O)(=O)Nc2cc3ccccc3cc2C(=O)NCCNC(=N)N)c1.Cl
MIC [1]: 32 to 64 µg/mL | MIC [2]: 8 µg/mL | MIC [3]: > 32 µg/mL | EC50 [4]: 25 µg/mL | MIC [5]: 32 µg/mL | MIC [6]: 8 µg/mL | MIC [7]: ≥ 32 µg/mL | MIC [8]: ≥ 32 µg/mL | MIC [9]: ≥ 32 µg/mL | MIC [10]: 8 µg/mL | MIC [11]: 32 µg/mL | MIC [12]: > 32 µg/mL | MIC [13]: > 64 µg/mL | MIC [14]: 32 µg/mL | MIC [15]: 32 µg/mL | MIC [16]: 8 µg/mL | MIC [17]: 16 to 32 µg/mL | MIC [18]: 32 µg/mL | MIC [19]: 8 µg/mL | MIC [20]: 8 µg/mL | EC50 [21]: 55 µg/mL | MIC [22]: > 32 µg/mL | MIC [23]: > 32 µg/mL | MIC [24]: 8 µg/mL | MIC [25]: 4 µg/mL | MIC [26]: 8 µg/mL | MIC [27]: 4 µg/mL | MIC [28]: 32 µg/mL | MIC [29]: 32 µg/mL | MIC [30]: > 32 µg/mL | MIC [31]: 8 µg/mL | MIC [32]: 4 µg/mL | MIC [33]: > 64 µg/mL

CN(c1ccc(C(=O)NCCCNC(=N)N)cc1)S(=O)(=O)c1cc(C(C)(C)C)cc(C(C)(C)C)c1.Cl
MIC [1]: 8 to 16 µg/mL | MIC [2]: 8 µg/mL | MIC [3]: ≥ 32 µg/mL | EC50 [4]: 55 µg/mL | MIC [5]: ≥ 32 µg/mL | MIC [6]: 8 to 16 µg/mL | MIC [7]: 32 µg/mL | MIC [8]: ≥ 32 µg/mL | MIC [9]: ≥ 32 µg/mL | MIC [10]: 16 µg/mL | MIC [11]: 32 µg/mL | MIC [12]: ≥ 32 µg/mL | MIC [13]: > 32 µg/mL | MIC [14]: 16 µg/mL | MIC [15]: 32 µg/mL | MIC [16]: 8 µg/mL | MIC [17]: 32 µg/mL | MIC [18]: ≥ 32 µg/mL | MIC [19]: 8 µg/mL | MIC [20]: 16 µg/mL | EC50 [21]: 36 µg/mL | MIC [22]: ≥ 32 µg/mL | MIC [23]: 32 µg/mL | MIC [24]: 8 µg/mL | MIC [25]: 16 µg/mL | MIC [26]: 16 µg/mL | MIC [27]: 8 µg/mL | MIC [28]: ≥ 32 µg/mL | MIC [29]: ≥ 32 µg/mL | MIC [30]: ≥ 32 µg/mL | MIC [31]: 8 µg/mL | MIC [32]: 4 µg/mL | MIC [33]: 32 µg/mL
